Data: ChEMBL document CHEMBL3272327, “Hypocholesterolemic activity of 1,3-bis(substituted phenoxy)-2-propanones” (J Med Chem, 1976)

How the values were obtained:
[1] = test system: Rattus norvegicus; assay: Effect on food intake in rat at 1 mg/kg/day measured during first week (reference value: 19.1 +/- 1.7 gms); assay type: ADME, organism-based; settings: in vivo
How it was run: (§1)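 Male rats dosed orally at 1, 5, 10 or 50 mg/kg/day in 1% CMC. Average food intake in grams per rat per week measured over a 2-week period, first and second weeks reported separately. N = 8, Student's t test against the 1% CMC control.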

[2] = test system: Rattus norvegicus; assay: Effect on food intake in rat at 5 mg/kg/day measured during first week (reference value: 19.1 +/- 1.7 gms); assay type: ADME, organism-based; settings: in vivo; how it was run: as §1
[3] = test system: Rattus norvegicus; assay: Effect on food intake in rat at 5 mg/kg/day measured during second week (reference value: 23.4 +/- 1.8 gms); assay type: ADME, organism-based; settings: in vivo; how it was run: as §1
[4] = test system: Rattus norvegicus; assay: Effect on food intake in rat at 50 mg/kg/day measured during second week (reference value: 23.4 +/- 1.8 gms); assay type: ADME, organism-based; settings: in vivo; how it was run: as §1
[5] = test system: Rattus norvegicus; assay: Effect on liver weight in rat at 5 mg/kg/day administered for 16 days measured 24 hrs after last drug dosage relative to total body weight (reference value: 4.22 +/- 0.29%); assay type: ADME, organism-based; settings: in vivo
[6] = test system: Rattus norvegicus; assay: Effect on heart weight in rat at 1 mg/kg/day administered for 16 days measured 24 hrs after last drug dosage relative to total body weight (reference value: 0.37 +/- 0.04%); assay type: ADME, organism-based; settings: in vivo
[7] = test system: Rattus norvegicus; assay: Effect on spleen weight in rat at 1 mg/kg/day administered for 16 days measured 24 hrs after last drug dosage relative to total body weight (reference value: 0.55 +/- 0.12%); assay type: ADME, organism-based; settings: in vivo
[8] = test system: Rattus norvegicus; assay: Effect on spleen weight in rat at 5 mg/kg/day administered for 16 days measured 24 hrs after last drug dosage relative to total body weight (reference value: 0.55 +/- 0.12%); assay type: ADME, organism-based; settings: in vivo
[9] = test system: Rattus norvegicus; assay: Effect on vas deferens and epididymis weight in rat at 10 mg/kg/day administered for 16 days measured 24 hrs after last drug dosage relative to total body weight (reference value: 0.22 to 0.24%); assay type: ADME, organism-based; settings: in vivo
[10] = test system: Rattus norvegicus; assay: Effect on adrenal gland weight in rat at 10 mg/kg/day administered for 16 days measured 24 hrs after last drug dosage relative to total body weight (reference value: 0.015 +/- 0.003%); assay type: ADME, organism-based; settings: in vivo
[11] = test system: Rattus norvegicus; assay: Hypocholesterolemic activity in rat assessed as [14C]palmitic acid level in spleen at 10 mg/kg/day administered for 1 week measured after 22 hrs on day 7 by scintillation counting analysis (reference value: 0.46 +/- 0.24%); assay type: functional
How it was run: (§2)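 Male Sprague-Dawley rats on lab chow dosed orally once daily for 1 week at 10 mg/kg/day, suspended in 1% CMC, or given vehicle alone. On day 7, 5 μCi [1-14C]palmitic acid given orally. Killed after 22 hr; organs made into 10% water homogenates. Aliquots of 0.1 cc of homogenate, urine, blood or feces were digested and scintillation counted. Output is % of dose per tissue, N = 6.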

[12] = test system: Rattus norvegicus; assay: Hypocholesterolemic activity in rat assessed as [14C]palmitic acid level in stomach at 10 mg/kg/day administered for 1 week measured after 22 hrs on day 7 by scintillation counting analysis (reference value: 0.65 +/- 0.46%); assay type: functional; how it was run: as §2
[13] = test system: Rattus norvegicus; assay: Hypocholesterolemic activity in rat assessed as [14C]palmitic acid level in small intestine at 10 mg/kg/day administered for 1 week measured after 22 hrs on day 7 by scintillation counting analysis (reference value: 4.43 +/- 1.43%); assay type: functional; how it was run: as §2
[14] = test system: Rattus norvegicus; assay: Hypocholesterolemic activity in rat assessed as [14C]palmitic acid level in feces at 10 mg/kg/day administered for 1 week measured after 22 hrs on day 7 by scintillation counting analysis (reference value: 75.52 +/- 6.21%); assay type: functional; how it was run: as §2
[15] = test system: Rattus norvegicus; assay: Hypocholesterolemic activity in rat assessed as [14C]palmitic acid level in blood at 10 mg/kg/day administered for 1 week measured after 22 hrs on day 7 by scintillation counting analysis (reference value: 0.11 +/- 0.06%); assay type: functional
[16] = test system: Rattus norvegicus; assay: Hypocholesterolemic activity in rat assessed as [14C]cholesterol level in liver at 10 mg/kg/day administered for 1 week measured after 22 hrs on day 7 by scintillation counting analysis (reference value: 19.80 +/- 2.93%); assay type: functional
How it was run: (§3)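 Male rats were dosed orally for 1 week (10 mg/kg/day) or with 1% CMC. On day 7 they received 5 μCi [4-14C]cholesterol orally and were killed after 22 hr. Organs were homogenized (10% in water); 0.1-cc aliquots of homogenate, urine, blood or feces were digested with Protosol. Samples were counted in toluene/Triton X-100 (2:1) scintillant with 0.4% PPO and 0.01% POPOP. Results are % of dose per tissue, N = 6.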

[17] = test system: Rattus norvegicus; assay: Hypocholesterolemic activity in rat assessed as [14C]cholesterol level in spleen at 10 mg/kg/day administered for 1 week measured after 22 hrs on day 7 by scintillation counting analysis (reference value: 1.41 +/- 1.01%); assay type: functional; how it was run: as §3
[18] = test system: Rattus norvegicus; assay: Hypocholesterolemic activity in rat assessed as [14C]cholesterol level in vas deferens at 10 mg/kg/day administered for 1 week measured after 22 hrs on day 7 by scintillation counting analysis (reference value: 0.03 +/- 0.02%); assay type: functional; how it was run: as §3
[19] = test system: Rattus norvegicus; assay: Hypocholesterolemic activity in rat assessed as [14C]cholesterol level in chyme at 10 mg/kg/day administered for 1 week measured after 22 hrs on day 7 by scintillation counting analysis (reference value: 8.72 +/- 4.95%); assay type: functional; how it was run: as §3
[20] = test system: Rattus norvegicus; assay: Hypocholesterolemic activity in rat assessed as [14C]cholesterol level in feces at 10 mg/kg/day administered for 1 week measured after 22 hrs on day 7 by scintillation counting analysis (reference value: 15.50 +/- 5.24%); assay type: functional; how it was run: as §3
[21] = test system: Rattus norvegicus; assay: Effect on body weight in rat at 50 mg/kg/day administered for 16 days measured on day 7 (reference value: 173 +/- 12 gms); assay type: ADME, organism-based; settings: in vivo, 384 h
How it was run: (§4)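 Male Sprague-Dawley rats with chow and water ad libitum. Compound suspended in 1% CMC-water and given orally by intubation needle at 11:00 a.m., 1, 5, 10 or 50 mg/kg/day, for 16 days. Body weight (g) recorded on days 0, 7 and 16. N = 8.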

[22] = test system: Rattus norvegicus; assay: Effect on body weight in rat at 10 mg/kg/day administered for 16 days measured on day 16 (reference value: 233 +/- 16 gms); assay type: ADME, organism-based; settings: in vivo, 384 h; how it was run: as §4
[23] = test system: Rattus norvegicus; assay: Hypocholesterolemic activity in Sprague-Dawley rat assessed as serum cholesterol level at 1 mg/kg/day, po administered via intubation measured on day 4 by Liebermann-Burchard reaction (reference value: 100 +/- 7%); assay type: functional
[24] = test system: Rattus norvegicus; assay: Hypocholesterolemic activity in Sprague-Dawley rat assessed as serum cholesterol level at 5 mg/kg/day, po administered via intubation measured on day 16 by Liebermann-Burchard reaction (reference value: 100 +/- 8%); assay type: functional
[25] = test system: Rattus norvegicus; assay: Hypocholesterolemic activity in rat assessed as serum triglyceride level at 10 mg/kg/day administered for 8 days (reference value: 100 +/- 15%); assay type: functional
How it was run: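 Male Sprague-Dawley rats dosed orally at 10 mg/kg/day in 1% CMC. Serum triglycerides were measured with a stat pack kit after 8 days of dosing. Expressed as percent of vehicle control, N = 8; Student's t test.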

[26] = test system: Rattus norvegicus; assay: Effect on protein content in rat liver at 10 mg/kg/day administered for 16 days (reference value: 100 +/- 6%); assay type: ADME, organism-based; settings: in vivo, 384 h
[27] = test system: Rattus norvegicus; assay: Hypocholesterolemic activity in rat assessed as [14C]cholesterol recover at 10 mg/kg/day administered for 1 week measured after 22 hrs on day 7 by scintillation counting analysis (reference value: 99.11%); assay type: functional; how it was run: as §3

## Cc1ccc(OCC(=O)COc2ccc(C)cc2)cc1
[1]
  Activity: 19.2 g
[2]
  Activity: 18.8 g
[3]
  Activity: 28.8 g
[4]
  Activity: 28.2 g
[5]
  Activity: 4.31%
[6]
  Activity: 0.38%
[7]
  Activity: 0.43%
[8]
  Activity: 0.44%
[9]
  Activity: 0.24%
[10]
  Activity: 0.016%
[11]
  Activity: 0.37%
[12]
  Activity: 0.48%
[13]
  Activity: 6.05%
[14]
  Activity: 63.52%
[15]
  Activity: 0.03%
[16]
  Activity: 22.19%
[17]
  Activity: 1.86%
[18]
  Activity: 0.07%
[19]
  Activity: 9.21%
[20]
  Activity: 22.1%
[21]
  Activity: 171 g
[22]
  Activity: 234 g
[23]
  Activity: 75%
[24]
  Activity: 56%
[25]
  Activity: 70%
[26]
  Activity: 102%
[27]
  Activity: 99.94%
